ChEMBL document CHEMBL2434950 (Eur J Med Chem, 2013)
Values after ≈ are worked out from the molar mass of the structure shown.

Tested on: Trypanosoma cruzi
Assay: Antiparasitic activity against Trypanosoma cruzi EP epimastigotes
Assay type: functional
Details: not given

For N#CSCCOc1ccc(Oc2ccccc2)cc1, the MIC was 1 µM (≈ 0.271 µg/mL).

Tested on: Trypanosoma cruzi
Assay: Ratio of compound ED50 to WC-9 ED50 for Trypanosoma cruzi amastigotes after 3 days by fluorescence assay
Assay type: functional
Details: not given

Compound N#CSCCOc1ccc(Oc2cccc([N+](=O)[O-])c2)cc1 has a Ratio ED50 of 1.04.

Tested on: not listed separately
Assay: Cytotoxicity against african green monkey Vero cells by Alamar blue assay
Assay type: cell-based
Details: chlorocebus sabaeus, read-out: ED50 (the source's name)

O=[N+]([O-])c1cccc(Oc2ccc(OCCOC3CCCCO3)cc2)c1 (stereo not given) and c1cncc(Oc2ccc(OCCOC3CCCCO3)cc2)c1 (stereo not given) cannot be ordered by CC50: over 50 µM for the first, over 50 µM for the second.

N#CSCCOc1ccc(Oc2cccc([N+](=O)[O-])c2)cc1 and COc1cccc(Oc2ccc(OCCSC#N)cc2)c1 cannot be ordered by CC50: over 50 µM for the first, over 50 µM for the second.

COc1ccc(Oc2ccc(OCCSC#N)cc2)cc1 and COc1ccc(Oc2cccc(OCCSC#N)c2)cc1 cannot be ordered by CC50: over 100 µM for the first, over 50 µM for the second.

N#CSCCOc1ccc(Oc2cccnc2)cc1 and N#CSCCOc1ccc(Oc2ccccc2)cc1 cannot be ordered by CC50: over 50 µM for the first, over 50 µM for the second.

For N#CSCCOc1cccc(Oc2ccccc2)c1, the CC50 was over 50 µM.

Tested on: not listed separately
Assay: Non-competitive inhibition of mitochondrial Trypanosoma cruzi SQS
Details: not given

In the case of N#CSCCOc1ccc(Oc2ccccc2)cc1, the IC50 is reported as 0.129 µM.

Compound N#CSCCOc1ccc(Oc2ccccc2)cc1 has a Ki of 0.129 µM.

Tested on: Trypanosoma cruzi
Assay: Antiparasitic activity against Trypanosoma cruzi amastigotes after 3 days by fluorescence assay
Assay type: functional
Details: 72 h, read-out: ED50 (the source's name)
Procedure, shortened: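 Gamma-irradiated (2000 Rads) Vero cells, 3.4×10^4/well in RPMI with 10% FBS, were kept overnight at 35 °C, 7% CO2. […] Serial dilutions were added at 5 concentrations up to 20 or 25 µM, each in quadruplicate, with a benznidazole control. Fluorescence was read at day 3, and IC50 was derived by non-linear regression.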

O=[N+]([O-])c1cccc(Oc2ccc(OCCOC3CCCCO3)cc2)c1 (stereo not given) and c1cncc(Oc2ccc(OCCOC3CCCCO3)cc2)c1 (stereo not given) cannot be ordered by EC50: over 10 µM for the first, over 10 µM for the second.

N#CSCCOc1ccc(Oc2cccc([N+](=O)[O-])c2)cc1 and COc1cccc(Oc2ccc(OCCSC#N)cc2)c1 are within 1.5-fold of each other in EC50: 5.2 µM for the first, 4.5 µM for the second.

Compared with COc1ccc(Oc2ccc(OCCSC#N)cc2)cc1, COc1ccc(Oc2cccc(OCCSC#N)c2)cc1 is 1.7-fold higher in EC50: 6.1 µM for the first, 10.1 µM for the second.

N#CSCCOc1ccc(Oc2cccnc2)cc1 and N#CSCCOc1ccc(Oc2ccccc2)cc1 are within 1.5-fold of each other in EC50: 7.4 µM for the first, 5 µM for the second.

First: N#CSCCOc1cccc(Oc2ccccc2)c1
Second: O=C(Cn1ccnc1[N+](=O)[O-])NCc1ccccc1 [BENZNIDAZOLE]
The EC50 of the first is 6.4-fold higher: 11.2 µM for the first, 1.75 µM for the second.

Tested on: Toxoplasma gondii
Assay: Antiparasitic activity against Toxoplasma gondii tachyzoites by fluorescence assay
Assay type: functional
Details: read-out: ED50 (the source's name)
Procedure, shortened: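 Red fluorescent protein-expressing tachyzoites were filtered (3 µm) and needle-passed, then seeded at 4×10^4/well onto confluent hTERT monolayers in DMEM-HG with 1% FBS, 2 mM glutamine and 1 mM pyruvate, at 37 °C. Drugs were serially diluted in the same medium. Plates were read daily from the bottom (ex 544/em 590 nm). EC50 came from the fit I = Imax·C/(EC50 + C), Imax 100%. Three experiments, each in triplicate.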

Compared with O=[N+]([O-])c1cccc(Oc2ccc(OCCOC3CCCCO3)cc2)c1 (stereo not given), N#CSCCOc1ccc(Oc2cccc([N+](=O)[O-])c2)cc1 is 1.6-fold lower in EC50: 3.28 µM for the first, 2.03 µM for the second.

Compared with COc1ccc(Oc2ccc(OCCSC#N)cc2)cc1, COc1cccc(Oc2ccc(OCCSC#N)cc2)c1 is 1.8-fold higher in EC50: 3.81 µM for the first, 6.7 µM for the second. The first is the more potent here.

Going from N#CSCCOc1ccc(Oc2cccnc2)cc1 to N#CSCCOc1ccc(Oc2ccccc2)cc1, the EC50 falls from 7.5 µM to 4.8 µM (1.6-fold). The second is the more potent here.

N#CSCCOc1cccc(Oc2ccccc2)c1 and COc1ccc(Oc2cccc(OCCSC#N)c2)cc1 are within 1.5-fold of each other in EC50: 3.95 µM for the first, 2.93 µM for the second.

In the case of O=C1C(O)=C([C@H]2CC[C@H](c3ccc(Cl)cc3)CC2)C(=O)c2ccccc21 [ATOVAQUONE], the EC50 is reported as 0.032 µM.

Tested on: Toxoplasma gondii
Assay: Antiparasitic activity against Toxoplasma gondii tachyzoites at 10 uM by fluorescence assay
Assay type: functional
Details: not given

With c1cncc(Oc2ccc(OCCOC3CCCCO3)cc2)c1 (stereo not given) the Activity was 3.25%.

Tested on: not listed separately
Assay: Non-competitive inhibition of glycosomal Trypanosoma cruzi SQS
Details: not given

In the case of N#CSCCOc1ccc(Oc2ccccc2)cc1, the IC50 is reported as 0.088 µM.

For N#CSCCOc1ccc(Oc2ccccc2)cc1, the Ki was 0.088 µM.
